Screening data as filed in PubChem.
OX1R antag-1 – human HCRTR1 antagonism; inhibition, % at 5 µM; actives 0.43% (n = 330,000); O43613; CHO/OX1R cells, Fluo-8 calcium fluorescence, orexin A;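 active = inhibition above its plate's threshold, mean inhibition of all tested compounds on the plate plus 3 SD, cut at about 37% in these data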;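 note: 0% = orexin A challenge wells and 100% = SB-334867-A antagonist wells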
Target sequence (O43613 whole entry, looked up): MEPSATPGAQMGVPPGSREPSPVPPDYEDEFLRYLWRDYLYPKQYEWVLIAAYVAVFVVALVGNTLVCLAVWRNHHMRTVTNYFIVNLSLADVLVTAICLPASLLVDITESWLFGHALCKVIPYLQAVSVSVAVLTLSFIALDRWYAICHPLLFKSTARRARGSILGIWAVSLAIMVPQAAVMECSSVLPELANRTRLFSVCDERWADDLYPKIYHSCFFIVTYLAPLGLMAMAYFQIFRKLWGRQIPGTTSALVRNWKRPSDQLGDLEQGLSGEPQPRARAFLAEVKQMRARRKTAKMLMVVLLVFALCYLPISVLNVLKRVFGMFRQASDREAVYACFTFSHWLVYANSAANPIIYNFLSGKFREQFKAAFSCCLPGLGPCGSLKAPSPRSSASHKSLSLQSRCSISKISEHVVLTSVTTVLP
OX1R antag-2 – blocks the human orexin 1 receptor | O43613 | OX1R-expressing cells, FRET antagonist read-out | inhibition, % at 6.6 µM | actives 1.8% (n = 330,000) | AID 485270; in the data active = inhibition mostly above about 38%, no sharp cut-off; inactive = mostly below about 40%;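 note: 0% = agonist challenge alone and 100% = reference antagonist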
GPR7 antagonist – blocks human GPR7 receptor signaling; inhibition, % at 4.4 µM; actives 1.1% (n = 290,000); P48145; GPR7-expressing cells, fluorescence antagonist assay; in the data active = inhibition above about 16%, passing the limit was not always enough;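 note: cells stimulated with the agonist NPW; 0% = agonist with vehicle and 100% = vehicle without agonist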
GalR3 antagonist – human GalR3 antagonism; O60755; HEK293 GalR3-CNG cAMP membrane potential fluorescence; galR3 body fused to GalR1 C-terminus; inhibition, % at 3 µM; actives 0.44% (n = 360,000);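 active = inhibition above the screen-wide average plus 3 SD, cut at about 13% in these data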;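 note: forskolin and galanin both at EC90 stimulate the cells; cAMP rise reported by CNG channel membrane potential dye signal; 0% = forskolin plus galanin with DMSO and 100% = forskolin alone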
Target sequence (O60755 1-299 limits assumed): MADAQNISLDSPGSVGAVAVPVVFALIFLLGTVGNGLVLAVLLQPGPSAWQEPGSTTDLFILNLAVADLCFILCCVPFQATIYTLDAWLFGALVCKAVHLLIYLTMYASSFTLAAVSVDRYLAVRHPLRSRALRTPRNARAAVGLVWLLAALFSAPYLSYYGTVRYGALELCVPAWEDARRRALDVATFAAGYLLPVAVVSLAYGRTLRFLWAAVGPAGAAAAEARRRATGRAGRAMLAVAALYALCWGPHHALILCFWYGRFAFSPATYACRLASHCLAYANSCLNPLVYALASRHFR
CHO parental Ca – counter-screen: ATP calcium response change in parental CHO cells | parental CHO-K1, ATP-induced calcium, Fluo-8 fluorescence | actives 0.63% (n = 330,000) | inhibition, % at 5.6 µM | AID 463079;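 active = inhibition above that plate's mean sample inhibition plus 3 SD, cut at about 26% in these data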;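 note: 0% = ATP-challenged DMSO wells and 100% = DMSO wells without ATP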
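Test system: parental CHO cells; detection: calcium-sensitive Fluo-8 fluorescence; evaluation: percent inhibition of calcium signal; also added: ATP as calcium-mobilizing challenge; repeats: one well per compound; control set: ATP-challenged DMSO wells low, unchallenged DMSO wells high; compound: single nominal dose of 5.6 µM per compound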
GalR3 antag conf – GalR3 (human) antagonism, confirmation. shares compounds with GalR3 antagonist. HEK293 GalR3 CNG cAMP biosensor, membrane potential fluorescence; galR3 fused to GalR1 carboxy tail; challenged with forskolin and galanin at EC90. inhibition, % at 3 µM. actives 59% (n = 1,600). AID 652245;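 active = inhibition above the primary screen's cutoff, the mean inhibition of all screened compounds plus 3 SD, cut at about 13% in these data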;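 note: 0% = forskolin plus galanin and 100% = forskolin alone with DMSO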
HEK-CNG parental – parental cell agonism counter-screen for GalR3 antagonists; shares compounds with GalR3 antagonist; HEK293-CNG parental cells, cAMP membrane potential fluorescence; normalised: DMSO wells 0%, forskolin wells 100%; activation, % at 3 µM; actives 10% (n = 1,600); AID 652268; in the data active = activation above about 1.3%
* marks the source's active call; other numbers are inactive results; nt = not tested or not shown. Shown are actives, neighbours in structure and some others; about 3.1% of the full set was active somewhere.

SMILES | OX1R antag-1 | OX1R antag-2 | GPR7 antagonist | GalR3 antagonist | CHO parental Ca | GalR3 antag conf | HEK-CNG parental
CN1CC(=O)N(CC(=O)Nc2ccc3c(c2)CCC3)C1=O | 4.4 | 6.0 | -15.9 | 24.3* | -11.9 | 3.6 | 0.1
COC(=O)C[C@@H]1C=C[C@@H](NC(=O)C2CCC2)[C@@H](CO)O1 | nt | nt | nt | -4.7 | nt | nt | nt
CC(C)C[C@@H]1COc2cc(NCCCN3CCOCC3)ccc2S(=O)(=O)N1 | nt | nt | nt | -1.4 | nt | nt | nt
O=C(NC1CCN(Cc2ccccc2)CC1)c1ccc(S(=O)(=O)NCc2ccco2)cc1 | -6.2 | 26.7 | 0.8 | 62.8* | -4.8 | 52.2* | 0.3
Cc1ccc(CNC(=O)[C@H]2O[C@@H](n3cnc4c(N)ncnc43)[C@H](O)[C@@H]2O)o1 | nt | nt | nt | 81.2* | nt | 78.0* | 0.1
CCC1=Nc2cc(C(=O)NCC3CCCO3)ccc2Sc2ccc(Cl)cc21 (configuration not stated) | -31.4 | 11.3 | 0.4 | 16.5* | -23.4 | 9.0 | 0.0
CCOC(=O)C(C(=O)OCC)C(C)(C)/C(C)=N\Nc1ccc([N+](=O)[O-])cc1[N+](=O)[O-] | 3.6 | 32.3 | 2.1 | -4.3 | -0.9 | nt | nt
O=c1ccn(C2CC(O)C(COC(c3ccccc3)(c3ccccc3)c3ccccc3)O2)c(=O)[nH]1 (configuration not stated) | nt | nt | nt | -3.9 | nt | nt | nt
COc1ccc(Nc2nc(N)c([N+](=O)[O-])c(NC3CCCCC3)n2)cc1 | -72.4 | 21.7 | -79.9 | -10.5 | -52.4 | nt | nt
COc1ccc(/C=N\NC(=O)c2ccccc2OC)cc1COc1ccccc1C | -13.3 | 23.4 | -17.1 | 2.0 | -20.6 | nt | nt
CC(C)N(Cc1nc(-c2ccccc2)no1)C(=O)COc1ccccc1 | -28.1 | 30.5 | -7.2 | nt | -15.2 | nt | nt
CCc1cccc(NC(=O)CN(C)S(=O)(=O)c2cccs2)c1 | -12.7 | 7.2 | -0.6 | 14.1* | -1.9 | 12.0 | -0.3
COc1cc(/C=N/NC(N)=S)ccc1OCC(=O)Nc1ccc(C)c(C)c1 | -7.3 | 21.2 | 3.0 | 5.4 | 30.3 | nt | nt
Cc1ccccc1NC(=S)N(Cc1ccccc1)Cc1cccnc1 | -60.4 | 11.2 | -7.7 | 0.7 | -26.0 | nt | nt
O=C1COc2ccc(C(=O)COC(=O)c3cc(S(=O)(=O)N4CCOCC4)ccc3F)cc2N1 | -23.5 | 10.6 | -1.9 | 55.3* | -1.1 | 33.7* | -0.1
S=C(NCCCN1CCOCC1)N1CCN(c2nc(-c3ccc(Cl)cc3)cs2)CC1 | 11.2 | 19.5 | 4.7 | 20.1* | 27.5 | 6.3 | -1.2
COc1ccc(C2CC(c3ccc4ccccc4c3)=NN2C(=O)CN2CCC(C(N)=O)CC2)cc1 (configuration not stated) | -24.1 | 16.1 | 0.8 | 14.0* | -23.9 | -1.9 | 3.0*
CCCCOCCCNC(=O)C[C@H]1C[C@@]2(C(=O)OC)C(=C[C@H](C(C)C)O[C@@H]2C2CC2)N(Cc2ccccc2)C1=O | nt | nt | nt | -5.4 | nt | nt | nt
CC(NS(=O)(=O)c1cccc(S(=O)(=O)c2ccccc2)c1)C(=O)O (configuration not stated) | 7.3 | 6.1 | -1.5 | -1.4 | 4.5 | nt | nt
Cc1cc(N2CCN(CC(C)(C)O)C[C@@H]2C)ccc1N1CCN(Cc2ccccc2)[C@H](C)C1 | nt | nt | nt | -5.3 | nt | nt | nt
O=C1c2cccc(OCc3ccc(F)cc3)c2CCN1Cc1ccc(F)cc1 | -11.3 | 19.7 | 4.8 | 19.6* | 6.5 | 38.3* | 0.4
Cn1c(O)c(N=NC(=O)CNC(=O)c2ccccc2)c2cc(Br)ccc21 | -30.8 | 58.8 | -2.9 | -7.1 | -20.2 | nt | nt
O=C(COc1ccc2ccccc2c1Br)Nc1ccncc1 | 12.6 | 25.7 | 13.9 | 61.5* | 41.1* | 60.0* | -0.2
S=C1NNC2(NN1)C1CC3CC(C1)CC2C3 | -11.8 | 38.3 | -2.7 | 15.0* | -7.8 | 3.1 | 0.3
C=C(C)[C@@H]1CC=C(CN2CCC(N3CCC(C(=O)N4CCCC4)CC3)CC2)CC1 | -25.0 | 2.8 | -17.4 | 19.5* | -7.5 | 2.8 | 4.4*
SMILES | OX1R antag-1 | OX1R antag-2 | GPR7 antagonist | GalR3 antagonist | CHO parental Ca | GalR3 antag conf | HEK-CNG parental
CCOc1ccc(OCCC(=O)N(CC)CC(=O)Nc2c(F)cccc2F)cc1 | -2.4 | 4.1 | nt | 5.0 | 0.2 | nt | nt
CC1CC(=O)NN=C1c1ccc(N(C)C)c([N+](=O)[O-])c1 (configuration not stated) | -22.7 | 26.3 | -18.4 | 60.0* | -4.7 | 69.3* | 0.0
COC(=O)[C@]12C[C@H](CC(=O)N3CCN(C(=O)C4CC4)CC3)C(=O)N(Cc3ccc4c(c3)OCO4)C1=C[C@H](COCc1ccccc1)O[C@@H]2C | nt | nt | nt | -5.5 | nt | nt | nt
CCCCOc1ncnc2c1[nH]c1ccc(F)cc12 | 39.4 | 34.2 | 11.3 | 29.1* | 31.7* | 46.3* | 0.3
COC(=O)C1=C(C)NC2=C(C(=O)CCC2)C1c1cn(Cc2ccc(Cl)cc2Cl)nc1-c1ccccc1 (configuration not stated) | 12.7 | 65.8 | -16.2 | 37.1* | -16.1 | 50.1* | -0.1
C[C@H](O)[C@@H]1C(=O)N2CCc3ccc(-c4ccccc4)cc3[C@@H]2C[C@@H]1N(C)C(=O)c1ccc(C#N)cc1 | nt | nt | nt | -6.5 | nt | nt | nt
CC(O)CC(=O)OC[C@]12CC[C@H]3[C@@](C)(CC[C@H]4C(C)(C)CCC[C@]34C)[C@@H]1CC(C1=CC(=O)OC1O)O2 (some centres not stated) | nt | nt | nt | 23.2* | nt | 21.9* | 1.1
Oc1cc2c(c(Cl)c1O)CCNCC2c1ccccc1 (configuration not stated) | 1.6 | 11.6 | nt | 25.9* | 5.9 | 32.1* | 0.7
CCN(CC)C(=O)Cn1c(=O)n(C)c2ccccc21 | -12.7 | 10.3 | -9.8 | -0.1 | -0.6 | nt | nt
COc1ccc(C(=O)c2ccc3oc(-c4ccc(OC)cc4)c(-c4ccc(O)cc4)c3c2)cc1 | 25.6 | 6.2 | nt | 12.7* | 11.1 | 5.4 | -0.8
O=c1[nH]cccc1-c1nc2ccccc2n1Cc1ccc(F)cc1 | -9.0 | -2.2 | -0.9 | 87.2* | -12.6 | -2.8 | -0.5
CCc1nc2cc(NC(=O)C3(C)CCCN(C(C)C)C3)ccc2o1 (configuration not stated) | nt | nt | nt | 0.6 | nt | nt | nt
Nc1ccccc1SC1CC(=O)N(c2ccc3c(c2)OCCO3)C1=O (configuration not stated) | -17.0 | 6.8 | -12.1 | 0.8 | -17.9 | nt | nt
CCOCCCNC(=O)c1cn(CC)c2ccc(S(=O)(=O)N3CCCC3)cc2c1=O | -13.4 | -0.2 | -8.0 | -7.4 | -13.2 | nt | nt
N#Cc1c(NC(=O)c2ccc(Cn3cc(Br)cn3)o2)sc2c1CCCCC2 | -22.8 | 12.6 | -3.6 | -4.0 | -19.9 | nt | nt
CC(C)C[C@H](NC(=O)c1nc[nH]c1C(=O)NC1CCN(C(=O)OC(C)(C)C)CC1)C(=O)OC(C)(C)C | -37.1 | 7.9 | -33.9 | -6.6 | -41.5 | nt | nt
C[C@H]1[C@H](c2ccccc2)Oc2cccc(NCCc3ccccc3)c2S(=O)(=O)N1Cc1cccc(F)c1 | nt | nt | nt | 2.6 | nt | nt | nt
CCc1nc2ccc(C(=O)Nc3ccc4c(c3)OCC(=O)N4)cn2c1N(CC)CCOC | nt | nt | nt | 15.3* | nt | 11.2 | 0.2
Cc1oc(-c2ccc(Cl)cc2)nc1CN1CCCC(C(=O)NCc2cccnc2)C1 (configuration not stated) | -19.1 | 23.9 | -8.6 | 83.3* | -17.7 | 111.1* | 0.3
O=C(CSc1ncccn1)Nc1cccc(S(=O)(=O)N2CCOCC2)c1 | -9.1 | 4.2 | nt | -0.6 | -9.4 | nt | nt
